Experimental data from ChEMBL document CHEMBL1153837, “Intracellular pharmacokinetics of once versus twice daily zidovudine and lamivudine in adolescents” (Antimicrob Agents Chemother, 2007).

Experiments:
Homo sapiens [1] = assay: Drug metabolism in HIV-infected human PBMC assessed as zidovudine diphosphate level at 600 mg administered in two courses, first QD for 7 days followed by BID for 7 to 14 days and second course the subjects were switched to the other regimen measured per 10^6 cells in presence of Lamivudine; type: ADME, organism-based
In short: (§1)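 Randomized crossover of Combivir: 600 mg ZDV/300 mg 3TC QD versus 300 mg/150 mg BID, in either order. Predose morning PBMC samples were taken on each regimen. Metabolites were separated on QMA cartridges, acid-phosphatase dephosphorylated, C-18 cleaned and quantified by RIA, reported per 10⁶ cells. Values below LLOQ were imputed as half LLOQ. Regimens were compared by Wilcoxon rank-sum; BID/QD ratios as medians with 95% CI.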

Homo sapiens [2] = assay: Drug metabolism in HIV-infected human PBMC assessed as zidovudine triphosphate level at 600 mg administered in two courses, first QD for 7 days followed by BID for 7 to 14 days and second course the subjects were switched to the other regimen measured per 10^6 cells in presence of Lamivudine; type: ADME, organism-based; in short: as §1
Homo sapiens [3] = assay: Drug metabolism in HIV-infected human PBMC assessed as zidovudine diphosphate level at 600 mg administered in two courses, first BID for 7 to 14 days followed by QD for 7 days and second course the subjects were switched to the other regimen measured per 10^6 cells in presence of Lamivudine; type: ADME, organism-based; in short: as §1
Homo sapiens [4] = organism: Homo sapiens; assay: AUC in HIV-infected human assessed as zidovudine triphosphate level in PBMC at 600 mg QD for 7 days in presence of Lamivudine; type: ADME, organism-based; details: in vivo, 168 h
In short: (§2)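 Adolescents on Combivir QD (two tablets) gave a predose morning sample, then bloods at 2, 4, 6, 12 and 24 h. PBMC were lysed in 70% methanol (15 mM Tris pH 7.0) and anion-exchange cartridges separated MP/DP/TP by KCl step elution. Fractions were dephosphorylated with acid phosphatase, then ZDV or 3TC was measured by RIA (LOQ 0.15 ng/ml). Noncompartmental parameters; AUC by trapezoidal method; undetectables set to half LLOQ.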

Homo sapiens [5] = organism: Homo sapiens; assay: AUC in HIV-infected human assessed as zidovudine diphosphate level in PBMC at 600 mg QD for 7 days in presence of Lamivudine; type: ADME, organism-based; details: in vivo, 168 h; in short: as §2
Homo sapiens [6] = organism: Homo sapiens; assay: AUC in HIV-infected human assessed as zidovudine monophosphate level in PBMC at 600 mg QD for 7 days in presence of Lamivudine; type: ADME, organism-based; details: in vivo, 168 h; in short: as §2
Homo sapiens [7] = assay: Drug metabolism in HIV-infected human PBMC assessed as zidovudine monophosphate level at 600 mg administered in two courses, first BID for 7 to 14 days followed by QD for 7 days and second course the subjects were switched to the other regimen measured per 10^6 cells in presence of Lamivudine; type: ADME, organism-based; in short: as §1
Homo sapiens [8] = assay: Drug metabolism in HIV-infected human PBMC assessed as zidovudine monophosphate level at 600 mg administered in two courses, first QD for 7 days followed by BID for 7 to 14 days and second course the subjects were switched to the other regimen measured per 10^6 cells in presence of Lamivudine; type: ADME, organism-based; in short: as §1
Homo sapiens [9] = assay: Drug metabolism in HIV-infected human PBMC assessed as zidovudine parent-drug level at 600 mg administered in two courses, first BID for 7 to 14 days followed by QD for 7 days and second course the subjects were switched to the other regimen measured per 10^6 cells in presence of Lamivudine; type: ADME, organism-based; in short: as §1
Homo sapiens [10] = assay: Drug metabolism in HIV-infected human PBMC assessed as zidovudine parent-drug level at 600 mg administered in two courses, first QD for 7 days followed by BID for 7 to 14 days and second course the subjects were switched to the other regimen measured per 10^6 cells in presence of Lamivudine; type: ADME, organism-based; in short: as §1
Homo sapiens [11] = assay: Drug metabolism in HIV-infected human PBMC assessed as zidovudine triphosphate level at 600 mg administered in two courses, first BID for 7 to 14 days followed by QD for 7 days and second course the subjects were switched to the other regimen measured per 10^6 cells in presence of Lamivudine; type: ADME, organism-based; in short: as §1
Homo sapiens [12] = organism: Homo sapiens; assay: Tmax in HIV-infected human assessed as zidovudine triphosphate level in PBMC at 600 mg QD for 7 days in presence of Lamivudine; type: ADME, organism-based; details: in vivo, 168 h; in short: as §2
Homo sapiens [13] = organism: Homo sapiens; assay: Tmax in HIV-infected human assessed as zidovudine diphosphate level in PBMC at 600 mg QD for 7 days in presence of Lamivudine; type: ADME, organism-based; details: in vivo, 168 h; in short: as §2
Homo sapiens [14] = organism: Homo sapiens; assay: Tmax in HIV-infected human assessed as zidovudine monophosphate level in PBMC at 600 mg QD for 7 days in presence of Lamivudine; type: ADME, organism-based; details: in vivo, 168 h; in short: as §2
Homo sapiens [15] = organism: Homo sapiens; assay: Cmax in HIV-infected human assessed as zidovudine triphosphate level in PBMC at 600 mg QD for 7 days measured per 10^6 cells in presence of Lamivudine; type: ADME, organism-based; set-up: dose 600 mg; details: 168 h; in short: as §2
Homo sapiens [16] = organism: Homo sapiens; assay: Cmax in HIV-infected human assessed as zidovudine diphosphate level in PBMC at 600 mg QD for 7 days measured per 10^6 cells in presence of Lamivudine; type: ADME, organism-based; set-up: dose 600 mg; details: 168 h; in short: as §2
Homo sapiens [17] = organism: Homo sapiens; assay: Cmax in HIV-infected human assessed as zidovudine monophosphate level in PBMC at 600 mg QD for 7 days measured per 10^6 cells in presence of Lamivudine; type: ADME, organism-based; set-up: dose 600 mg; details: 168 h; in short: as §2
[18] = Half life in HIV-infected human plasma at 1500 mg; type: ADME, cell-free
[19] = Half life in HIV-infected human at 600 mg, po qd; details: in vivo
[20] = Half life in HIV-infected human at 300 mg, po bid; details: in vivo
Homo sapiens [21] = organism: Homo sapiens; assay: AUC in HIV-infected human assessed as Lamivudine triphosphate level in PBMC at 300 mg QD for 7 days in presence of zidovudine; type: ADME, organism-based; details: in vivo, 168 h; in short: as §2
Homo sapiens [22] = organism: Homo sapiens; assay: AUC in HIV-infected human assessed as Lamivudine diphosphate level in PBMC at 300 mg QD for 7 days in presence of zidovudine; type: ADME, organism-based; details: in vivo, 168 h; in short: as §2
Homo sapiens [23] = organism: Homo sapiens; assay: AUC in HIV-infected human assessed as Lamivudine monophosphate level in PBMC at 300 mg QD for 7 days in presence of zidovudine; type: ADME, organism-based; details: in vivo, 168 h; in short: as §2
Homo sapiens [24] = organism: Homo sapiens; assay: Tmax in HIV-infected human assessed as Lamivudine triphosphate level in PBMC at 300 mg QD for 7 days in presence of zidovudine; type: ADME, organism-based; details: in vivo, 168 h; in short: as §2
Homo sapiens [25] = organism: Homo sapiens; assay: Tmax in HIV-infected human assessed as Lamivudine diphosphate level in PBMC at 300 mg QD for 7 days in presence of zidovudine; type: ADME, organism-based; details: in vivo, 168 h; in short: as §2
Homo sapiens [26] = organism: Homo sapiens; assay: Tmax in HIV-infected human assessed as Lamivudine monophosphate level in PBMC at 300 mg QD for 7 days in presence of zidovudine; type: ADME, organism-based; details: in vivo, 168 h; in short: as §2
Homo sapiens [27] = organism: Homo sapiens; assay: Cmax in HIV-infected human assessed as Lamivudine triphosphate level in PBMC at 300 mg QD for 7 days measured per 10^6 cells in presence of zidovudine; type: ADME, organism-based; set-up: dose 300 mg; details: 168 h; in short: as §2
Homo sapiens [28] = organism: Homo sapiens; assay: Cmax in HIV-infected human assessed as Lamivudine diphosphate level in PBMC at 300 mg QD for 7 days measured per 10^6 cells in presence of zidovudine; type: ADME, organism-based; set-up: dose 300 mg; details: 168 h; in short: as §2
Homo sapiens [29] = organism: Homo sapiens; assay: Cmax in HIV-infected human assessed as Lamivudine monophosphate level in PBMC at 300 mg QD for 7 days measured per 10^6 cells in presence of zidovudine; type: ADME, organism-based; set-up: dose 300 mg; details: 168 h; in short: as §2
Homo sapiens [30] = assay: Drug metabolism in HIV-infected human PBMC assessed as lamivudine parent-drug level at 300 mg administered in two courses, first QD for 7 days followed by BID for 7 to 14 days and second course the subjects were switched to the other regimen measured per 10^6 cells in presence of zidovudine
Homo sapiens [31] = assay: Drug metabolism in HIV-infected human PBMC assessed as lamivudine parent-drug level at 300 mg administered in two courses, first BID for 7 to 14 days followed by QD for 7 days and second course the subjects were switched to the other regimen measured per 10^6 cells in presence of zidovudine
Homo sapiens [32] = assay: Drug metabolism in HIV-infected human PBMC assessed as lamivudine diphosphate level at 300 mg administered in two courses, first QD for 7 days followed by BID for 7 to 14 days and second course the subjects were switched to the other regimen measured per 10^6 cells in presence of lamivudine
Homo sapiens [33] = assay: Drug metabolism in HIV-infected human PBMC assessed as lamivudine monophosphate level at 300 mg administered in two courses, first QD for 7 days followed by BID for 7 to 14 days and second course the subjects were switched to the other regimen measured per 10^6 cells in presence of lamivudine
Homo sapiens [34] = assay: Drug metabolism in HIV-infected human PBMC assessed as lamivudine monophosphate level at 300 mg administered in two courses, first BID for 7 to 14 days followed by QD for 7 days and second course the subjects were switched to the other regimen measured per 10^6 cells in presence of lamivudine

**Q.** With `Cc1cn([C@H]2C[C@H](N=[N+]=[N-])[C@@H](CO)O2)c(=O)[nH]c1=O` [ZIDOVUDINE] as the molecule, how does the Drug uptake (Homo sapiens [1]) read?
**A.** 11.5 fmol

**Q.** And the Drug uptake (Homo sapiens [2])?
**A.** 9.3 fmol

**Q.** What about the Drug uptake (Homo sapiens [3]) of the same molecule?
**A.** 12.2 fmol

**Q.** And the AUC (Homo sapiens [4])?
**A.** 502 fmol

**Q.** And the AUC (Homo sapiens [5])?
**A.** 627 fmol

**Q.** What about the AUC (Homo sapiens [6]) of the same molecule?
**A.** 11883 fmol

**Q.** And the Drug uptake (Homo sapiens [7])?
**A.** 75.3 fmol

**Q.** What about the Drug uptake (Homo sapiens [8]) of the same molecule?
**A.** 76.2 fmol

**Q.** And the Drug uptake (Homo sapiens [9])?
**A.** 23.5 fmol

**Q.** And the Drug uptake (Homo sapiens [10])?
**A.** 23.5 fmol

**Q.** And the Drug uptake (Homo sapiens [11])?
**A.** 15.4 fmol

**Q.** What about the Tmax (Homo sapiens [12]) of the same molecule?
**A.** 4.74 h

**Q.** And the Tmax (Homo sapiens [13])?
**A.** 3.48 h

**Q.** And the Tmax (Homo sapiens [14])?
**A.** 2.44 h

**Q.** What about the Cmax (Homo sapiens [15]) of the same molecule?
**A.** 43.9 fmol

**Q.** And the Cmax (Homo sapiens [16])?
**A.** 62.47 fmol

**Q.** And the Cmax (Homo sapiens [17])?
**A.** 2997.65 fmol

**Q.** What about the half-life [18] of the same molecule?
**A.** 60 min

**Q.** And the half-life [19]?
**A.** 378 min

**Q.** What about the half-life [20] of the same molecule?
**A.** 329 min

**Q.** What does the source list for `Nc1ccn([C@@H]2CS[C@H](CO)O2)c(=O)n1` [LAMIVUDINE]?
**A.** AUC (Homo sapiens [21]): 65.19 pmol; AUC (Homo sapiens [22]): 70.01 pmol; AUC (Homo sapiens [23]): 10.42 pmol; Tmax (Homo sapiens [24]): 6.67 h; Tmax (Homo sapiens [25]): 6.37 h; Tmax (Homo sapiens [26]): 6.3 h; Cmax (Homo sapiens [27]): 4840 fmol; Cmax (Homo sapiens [28]): 4424 fmol; Cmax (Homo sapiens [29]): 760 fmol; lamivudine parent-drug uptake (Homo sapiens [30]): 302 pmol; lamivudine parent-drug uptake (Homo sapiens [31]): 437 pmol; lamivudine diphosphate uptake (Homo sapiens [32]): 1934 pmol; lamivudine monophosphate uptake (Homo sapiens [33]): 282 pmol; lamivudine monophosphate uptake (Homo sapiens [34]): 396 pmol
